# In ChEMBL document CHEMBL4825663 (J Med Chem, 2021):
# How the values were obtained:
# [1] = Ratio of drug concentration in BALB/c mouse large intestine to plasma at 20 mg/kg, po measured upto 24 hrs in presence of 10 mg/kg encequidar by LC-MS/MS analysis; assay type: ADME, organism-based
# [2] = Ratio of drug concentration in BALB/c mouse lung to plasma at 20 mg/kg, po measured upto 24 hrs in presence of 10 mg/kg encequidar by LC-MS/MS analysis; assay type: ADME, organism-based
# [3] = Ratio of drug concentration in BALB/c mouse small intestine to plasma at 20 mg/kg, po measured upto 24 hrs in presence of 10 mg/kg encequidar by LC-MS/MS analysis; assay type: ADME, organism-based
# [4] = Drug metabolism in dog plasma assessed as metabolic ratio of 3-p-hydroxypaclitaxel at 6 mg/kg, po in presence of 3 mg/kg encequidar; assay type: ADME, organism-based, Canis lupus familiaris; settings: in vivo
# [5] = Drug distribution in Sprague-Dawley rat intestine at 20 mg/kg, po measured upto 168 hrs in presence of 10 mg/kg encequidar by LC-MS/MS analysis; assay type: ADME, organism-based; settings: in vivo
# [6] = Tmax in Sprague-Dawley rat at 6 mg/kg, iv measured upto 24 hrs by LC-MS/MS analysis; assay type: ADME, organism-based; settings: in vivo
# [7] = Clearance in Sprague-Dawley rat at 6 mg/kg, iv measured upto 24 hrs by LC-MS/MS analysis; assay type: ADME, organism-based; settings: in vivo
# [8] = AUClast in Sprague-Dawley rat at 20 mg/kg, po measured upto 24 hrs in presence of 10 mg/kg encequidar by LC-MS/MS analysis; assay type: ADME, organism-based; design: route oral, dose 20 mg/kg, time <=24; settings: in vivo
# HT-29 = test: Antitumor activity against human HT-29 cells xenografted in athymic nude mouse assessed as reduction in tumor growth at 40 mg/kg, po in presence of 20 mg/kg encequidar; assay type: functional; design: scale not given: the % may be the effect or the level left
# [9] = Half life in Sprague-Dawley rat at 6 mg/kg, iv measured upto 24 hrs by LC-MS/MS analysis; settings: in vivo
# [10] = Tmax in Sprague-Dawley rat at 20 mg/kg, po measured upto 24 hrs in presence of 10 mg/kg encequidar by LC-MS/MS analysis; assay type: ADME, organism-based; settings: in vivo
# [11] = Toxicity in athymic nude mouse xenografted with human NCI-H460 cells assessed as reduction in body weight at 30 to 50 mg/kg, po administered every other day for 4 doses in presence of 12 to 20 mg/kg encequidar and monitored for 48 days; assay type: organism-based; settings: in vivo, 1152 h, dose 30-50 mg/kg, time 48 day
# [12] = Toxicity in athymic nude mouse xenografted with human NCI-H460 cells assessed as reduction in body weight at 18 to 24 mg/kg, iv administered every other day for 4 doses monitored for 48 days; assay type: organism-based; settings: in vivo, 1152 h, dose 18-24 mg/kg, time 48 day
# Outline: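 Female athymic NCr-nu mice carried subcutaneous NCI-H460 human lung tumor xenografts. Paclitaxel was given IV at 18 or 24 mg/kg every other day for four doses. Animals were followed for 48 days after tumor implantation, with individual body weights and mortality recorded alongside tumor weights.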
# [13] = biological target: T1, Solute carrier organic anion transporter family member 1B1 (Homo sapiens, UniProt Q9Y6L6); test: Inhibition of human OATP1B1 assessed as reduction in intracellular probe substrate accumulation upto 100 uM by microplate scintillation counter analysis relative to control; assay type: cell-based
# T1 sequence (Q9Y6L6 whole entry): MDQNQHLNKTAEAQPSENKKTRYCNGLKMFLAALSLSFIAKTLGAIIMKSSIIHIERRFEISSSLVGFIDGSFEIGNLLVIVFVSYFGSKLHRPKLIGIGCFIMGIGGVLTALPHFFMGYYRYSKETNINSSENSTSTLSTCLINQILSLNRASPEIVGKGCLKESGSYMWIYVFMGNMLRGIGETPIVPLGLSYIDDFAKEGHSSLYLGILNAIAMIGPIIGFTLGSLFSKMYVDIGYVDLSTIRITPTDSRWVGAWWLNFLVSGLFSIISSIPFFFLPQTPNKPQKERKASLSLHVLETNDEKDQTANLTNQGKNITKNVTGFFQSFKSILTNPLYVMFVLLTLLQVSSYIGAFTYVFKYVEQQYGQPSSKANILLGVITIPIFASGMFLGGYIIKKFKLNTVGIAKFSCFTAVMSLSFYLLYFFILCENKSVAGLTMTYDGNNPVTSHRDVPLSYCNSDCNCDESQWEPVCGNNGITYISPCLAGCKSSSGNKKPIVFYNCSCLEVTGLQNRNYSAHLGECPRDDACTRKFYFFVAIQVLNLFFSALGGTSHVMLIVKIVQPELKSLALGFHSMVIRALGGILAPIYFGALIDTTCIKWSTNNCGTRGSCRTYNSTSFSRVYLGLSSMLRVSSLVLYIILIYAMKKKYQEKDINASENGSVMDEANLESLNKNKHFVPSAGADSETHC
# Outline: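 Cellular uptake-inhibition assays used Chinese hamster ovary, HEK293 or MDCKII cells stably expressing the respective human SLC transporter, run alongside the corresponding control cells. Inhibitor was tested at concentrations up to 100 μM.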
# [14] = Half life in Sprague-Dawley rat at 3 mg/kg, iv measured upto 48 hrs by LC-MS/MS analysis; assay type: ADME, organism-based; settings: in vivo
# Outline: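 Plasma pharmacokinetics in male Sprague-Dawley rats and male Beagle dogs (n = 3 per species), each given a single dose by IV at 3 mg/kg and by PO at 10 mg/kg. Cmax, Tmax, T1/2 and AUClast were derived for each route. F (%) was calculated from the PO and IV AUClast.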
# [15] = Cmax in Beagle dog at 10 mg/kg, po measured upto 48 hrs by LC-MS/MS analysis; settings: in vivo
# Cytochrome P450 2B6 = biological target: T2, Cytochrome P450 2B6 (Homo sapiens, UniProt P20813); test: Drug metabolism assessed as human CYP2B6-mediated metabolism; assay type: ADME; settings: recombinant enzyme
# T2 sequence (P20813 whole entry): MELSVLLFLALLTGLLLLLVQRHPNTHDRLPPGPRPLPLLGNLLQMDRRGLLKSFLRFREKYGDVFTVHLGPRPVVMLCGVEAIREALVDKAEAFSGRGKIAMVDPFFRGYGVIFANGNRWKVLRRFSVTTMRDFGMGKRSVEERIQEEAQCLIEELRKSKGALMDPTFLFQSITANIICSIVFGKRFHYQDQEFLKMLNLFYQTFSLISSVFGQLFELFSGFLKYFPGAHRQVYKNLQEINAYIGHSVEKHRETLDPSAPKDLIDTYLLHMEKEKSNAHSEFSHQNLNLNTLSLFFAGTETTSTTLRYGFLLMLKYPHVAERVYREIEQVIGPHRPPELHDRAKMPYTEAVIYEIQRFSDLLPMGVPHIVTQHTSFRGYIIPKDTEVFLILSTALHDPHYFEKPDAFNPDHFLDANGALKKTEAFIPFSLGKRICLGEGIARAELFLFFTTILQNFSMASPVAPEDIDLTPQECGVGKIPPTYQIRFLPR
# [16] = AUClast in Beagle dog at 3 mg/kg, iv measured upto 48 hrs by LC-MS/MS analysis; assay type: ADME, organism-based, Canis lupus familiaris; design: route intravenous, dose 3 mg/kg, time <=48; settings: in vivo
# Outline: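 Single dose in male Sprague-Dawley rats and male Beagle dogs (n = 3 per species), given 3 mg/kg IV or 10 mg/kg PO. Plasma was sampled to derive Cmax, Tmax, T1/2 and AUClast by each route. Oral bioavailability (F) was calculated from the PO and IV AUClast.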
# [17] = Toxicity in Beagle dog at 200 mg/kg, po administered as repeated dose and measured upto 13 weeks; assay type: organism-based, Canis lupus familiaris; settings: in vivo, 2184 h
SMILES,Kp at 24 h [1],Kp at 24 h [2],Kp at 24 h [3],Ratio [4],Drug uptake [5],Tmax [6] [min],clearance [7] [mL/min],AUC(0-t) at 24 h [8] [ng·h/mL],Activity (HT-29) [%],half-life at 24 h [9] [h],Tmax [10] [h],Activity [11],Activity [12],inhibition (INH) [13] [%],half-life [14] [h],Cmax [15] [ng/mL],Drug metabolism (Cytochrome P450 2B6),AUC(0-t) at 48 h [16] [ng·h/mL],Activity [17]
CC(=O)O[C@H]1C(=O)[C@@]2(C)[C@H]([C@H](OC(=O)c3ccccc3)[C@]3(O)C[C@H](OC(=O)[C@H](O)[C@@H](NC(=O)c4ccccc4)c4ccccc4)C(C)=C1C3(C)C)[C@]1(OC(C)=O)CO[C@@H]1C[C@@H]2O [PACLITAXEL],> 1,> 1,> 1,0.01,Active,4.8,35,3760,94,7.7,1,Toxic,Toxic,,,,,,
COc1cc2c(cc1OC)CN(CCc1ccc(-n3nnc(-c4cc(OC)c(OC)cc4NC(=O)c4cc(=O)c5ccccc5o4)n3)cc1)CC2,,,,,,,,,,,,,,< 50,14.8,26.6,Metabolite_Notdetected,1920,Non-Toxic
